Results on 4 molecules are retold here after publication PMC4349556 (Journal of pharmaceutical sciences, 2014).

A value given as a limit tells only on which side of the number the result lay.

Data set [1] is described as follows: Drug incorporation efficiency into lipid-drug nanoparticles. To be noted: for Drug incorporation (% total): anti-HIV drug combination LNPs (ATV+RTV+TFV) used in primates, preclinical scale; for Incorporation efficiency (%): DSPC:DSPE-mPEG2000 8:2, mean ± SD of 4. In kind it is physicochemical. In outline: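 Film rehydrated in 0.9% NaCl with 20 mM sodium bicarbonate (pH 7.4) at 60°C for 2 h, then sonicated or homogenized. 50 μL aliquot dialyzed (MWCO 6,000-8,000) against 1,000 mL pH 7.4 buffer; drug quantified by HPLC/MS/MS. Efficiency = incorporated/total loaded ×100%.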

Data set [2] can be described thus: Plasma time course of anti-HIV drug combination lipid nanoparticles in primates. The following applies: male, Macaca nemestrina (macaque), in vivo, sc.
The nature of data set [3]: Hydration of drug in buffer in the absence of lipids. Format: physicochemical. To be noted: after solvent removal and hydration in buffer.
Data set [4] can be described thus: DPH fluorescence anisotropy: membrane fluidity and phase transition temperature. Format: physicochemical. The following applies: lipid-to-drug molar ratio 8:1. Background: Polarisation of emitted light reports the rotation of a fluorescent probe.
The conditions of data set [5]: 12 HIV infected patients, prospective clinical study; cited from earlier work.

In the case of `C[C@H](Cn1cnc2c(N)ncnc21)OCP(=O)(O)O` [Tenofovir (TFV), tenofovir], in data set [1], the “Drug incorporation (% total)” value was determined as 6.1 ± 0.8%. Also, the “AUC fraction (% total) 8-168 h” value in data set [2] was found to be 97.4%.
Regarding `CC(C)CN(C[C@@H](O)[C@H](Cc1ccccc1)NC(=O)O[C@H]1CO[C@H]2OCC[C@H]21)S(=O)(=O)c1ccc(N)cc1` [Darunavir (DRV), Darunavir], the “Behaviour in the absence of lipids in the mixture” value in data set [3] is “formed precipitates”. In data set [4], the “Effect on DPH polarization / membrane order versus drug-free lipid control” value was “decreased the polarization of DPH” and the “Reduction of Tc versus control LNPs” value worked out at 1.6 °C.
With `CC(C)c1nc(CN(C)C(=O)N[C@H](C(=O)N[C@@H](Cc2ccccc2)C[C@H](O)[C@H](Cc2ccccc2)NC(=O)OCc2cncs2)C(C)C)cs1` [Ritonavir (RTV), ritonavir], the “AUC fraction (% total) 8-168 h” value in data set [2] was found to be 80.4%.
For the molecule `COC(=O)N[C@H](C(=O)N[C@@H](Cc1ccccc1)[C@@H](O)CN(Cc1ccc(-c2ccccn2)cc1)NC(=O)[C@@H](NC(=O)OC)C(C)(C)C)C(C)(C)C` [Atazanavir (ATV), Atazanavir], the “Drug incorporation (% total)” value in data set [1] is on record as 85.5 ± 8.2%. Further, the “Incorporation efficiency (%)” value in data set [1] (lipid : drug 5 : 1 (mol/mol)) came to 96.5 ± 2.6%; in data set [1] (lipid : drug 8 : 1 (mol/mol)) it was 96.2 ± 3.8%; in data set [1] (lipid : drug 20 : 1 (mol/mol)), 97.4 ± 1.8%. Further, in data set [1] (range over lipid-to-drug molar ratios 5:1, 8:1 and 20:1), the Incorporation efficiency was 96.2-97.4%. Further, the “Lymph node intracellular drug levels lower than those in blood” value in data set [5] is given as at most 99%. The “Behaviour in the absence of lipids in the mixture” value in data set [3] is given as “formed precipitates”. In data set [2], the “AUC fraction (% total) 8-168 h” value is on record as 95.3%. Further, the “Effect on DPH polarization / membrane order versus drug-free lipid control” value in data set [4] is reported as “less influence on the membrane order”.
